ChEMBL document CHEMBL3102784, “Salicylanilide diethyl phosphates: synthesis, antimicrobial activity and cytotoxicity” (Bioorg Med Chem, 2014)
Converted amounts (≈) assume the structure as drawn. The source made the active and inactive calls. The rule behind the calls is not given here.

Key:
Nakaseomyces glabratus = experiment: Antifungal activity against Candida glabrata 20/I at 500 micromol/L after 24 to 48 hrs by broth microdilution method; type: functional, organism-based
In short: (§1)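 Broth microdilution in RPMI 1640 with glutamine, fluconazole as reference. For yeasts, MIC is ≥80% growth reduction (IC80) versus control. For filamentous fungi, the value is expressed as IC50. Readings at 24 and 48 h.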

Escherichia coli = experiment: Antibacterial activity against Escherichia coli CCM 4517 at 500 micromol/L after 24 to 48 hrs by broth microdilution method; type: functional, organism-based
In short: (§2)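 Broth microdilution in Mueller–Hinton broth, compounds dissolved in DMSO, tested over a dilution series from 500 downward. MIC taken as ≥95% growth reduction (IC95) versus drug-free control. Benzylpenicillin comparator. Readings at 24 and 48 h.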

Klebsiella pneumoniae [1] = experiment: Antibacterial activity against Klebsiella pneumoniae D 11750/08 at 500 micromol/L after 24 to 48 hrs by broth microdilution method; type: functional, organism-based; in short: as §2
Mycobacterium avium [2] = experiment: Antimycobacterial activity against isoniazid, rifampicin, ethambutol and ofloxacin-resistant Mycobacterium avium My 330/88 after 21 days; type: functional; conditions: My 330/88, 504 h
In short: (§3)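 Micromethod MIC in Šula's semisynthetic medium at 37 °C. Compounds added in DMSO at 1000 down to 0.032 µmol/L. Isoniazid standard in sterile water at 0.5–250 µmol/L. Inocula: H37Rv 10^3, M. avium 10^5, M. kansasii 10^4. Read at 14 and 21 d, plus 7 d for M. kansasii.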

Mycobacterium kansasii [3] = experiment: Antimycobacterial activity against Mycobacterium kansasii 6509/96 after 21 days; type: functional; conditions: 6509/96, 504 h; in short: as §3
Candida tropicalis = experiment: Antifungal activity against Candida tropicalis 156 at 500 micromol/L after 24 to 48 hrs by broth microdilution method; type: functional, organism-based; in short: as §1
[4] = system: Trichophyton mentagrophytes; experiment: Antifungal activity against Trichophyton mentagrophytes 445 after 72 hrs by broth microdilution method; type: functional; conditions: Trichophyton mentagrophytes, 445, 72 h
In short: (§4)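 Filamentous dermatophyte tested by broth microdilution in RPMI 1640 with glutamine, fluconazole as reference. Value expressed as IC50 relative to growth control. Read at 72 and 120 h.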

Candida albicans [5] = experiment: Antifungal activity against Candida albicans ATCC 44859 after 24 hrs by broth microdilution method; type: functional; conditions: ATCC 44859, 24 h; in short: as §1
Lichtheimia corymbifera [6] = experiment: Antifungal activity against Absidia corymbifera 272 after 24 hrs by broth microdilution method; type: functional; conditions: Lichtheimia corymbifera, 272, 24 h; in short: as §1
Staphylococcus aureus [7] = experiment: Antibacterial activity against methicillin-resistant Staphylococcus aureus H 5996/08 after 48 hrs by broth microdilution method; type: functional; conditions: H 5996/08, 48 h; in short: as §2
Mycobacterium kansasii [8] = experiment: Antimycobacterial activity against Mycobacterium kansasii 6509/96 after 7 days; type: functional; conditions: 6509/96, 168 h; in short: as §3
[9] = system: Staphylococcus epidermidis; experiment: Antibacterial activity against Staphylococcus epidermidis H 6966/08 after 48 hrs by broth microdilution method; type: functional; conditions: H 6966/08, 48 h; in short: as §2
[10] = system: Mycobacterium tuberculosis; experiment: Antimycobacterial activity against Mycobacterium tuberculosis H37Rv My 331/88 after 21 days; type: functional; conditions: H37Rv My 331/88, 504 h; in short: as §3
Enterococcus sp. = experiment: Antibacterial activity against Enterococcus sp. J 14365/08 at 500 micromol/L after 24 to 48 hrs by broth microdilution method; type: functional, organism-based; in short: as §2
[11] = system: Mycobacterium tuberculosis; experiment: Antimycobacterial activity against Mycobacterium tuberculosis H37Rv My 331/88 after 14 days; type: functional; conditions: H37Rv My 331/88, 336 h; in short: as §3
Mycobacterium kansasii [12] = experiment: Antimycobacterial activity against Mycobacterium kansasii My 235/80 after 21 days; type: functional; conditions: My 235/80, 504 h; in short: as §3
Lichtheimia corymbifera [13] = experiment: Antifungal activity against Absidia corymbifera 272 after 48 hrs by broth microdilution method; type: functional; conditions: Lichtheimia corymbifera, 272, 48 h; in short: as §1
[14] = system: Staphylococcus epidermidis; experiment: Antibacterial activity against Staphylococcus epidermidis H 6966/08 after 24 hrs by broth microdilution method; type: functional; conditions: H 6966/08, 24 h; in short: as §2
Aspergillus fumigatus [15] = experiment: Antifungal activity against Aspergillus fumigatus 231 after 48 hrs by broth microdilution method; type: functional; conditions: Aspergillus fumigatus, 231, 48 h; in short: as §1
Pichia kudriavzevii [16] = experiment: Antifungal activity against Candida krusei E28 after 24 hrs by broth microdilution method; type: functional; conditions: E28, 24 h; in short: as §1
Pichia kudriavzevii [17] = experiment: Antifungal activity against Candida krusei E28 after 48 hrs by broth microdilution method; type: functional; conditions: E28, 48 h; in short: as §1
Mycobacterium avium [18] = experiment: Antimycobacterial activity against isoniazid, rifampicin, ethambutol and ofloxacin-resistant Mycobacterium avium My 330/88 after 14 days; type: functional; conditions: My 330/88, 336 h; in short: as §3
Candida albicans [19] = experiment: Antifungal activity against Candida albicans ATCC 44859 after 48 hrs by broth microdilution method; type: functional; conditions: ATCC 44859, 48 h; in short: as §1
Trichosporon asahii [20] = experiment: Antifungal activity against Trichosporon asahii 1188 after 48 hrs by broth microdilution method; type: functional; conditions: Trichosporon asahii, 1188, 48 h; in short: as §1
Mycobacterium kansasii [21] = experiment: Antimycobacterial activity against Mycobacterium kansasii My 235/80 after 7 days; type: functional; conditions: My 235/80, 168 h; in short: as §3
Klebsiella pneumoniae [22] = experiment: Antibacterial activity against ESBL-positive Klebsiella pneumoniae J 14368/08 at 500 micromol/L after 24 to 48 hrs by broth microdilution method; type: functional, organism-based; in short: as §2
Aspergillus fumigatus [23] = experiment: Antifungal activity against Aspergillus fumigatus 231 after 24 hrs by broth microdilution method; type: functional; conditions: Aspergillus fumigatus, 231, 24 h; in short: as §1
Staphylococcus aureus [24] = experiment: Antibacterial activity against Staphylococcus aureus CCM 4516/08 after 48 hrs by broth microdilution method; type: functional; conditions: CCM 4516/08, 48 h; in short: as §2
Mycobacterium kansasii [25] = experiment: Antimycobacterial activity against Mycobacterium kansasii 6509/96 after 14 days; type: functional; conditions: 6509/96, 336 h; in short: as §3
Mycobacterium kansasii [26] = experiment: Antimycobacterial activity against Mycobacterium kansasii My 235/80 after 14 days; type: functional; conditions: My 235/80, 336 h; in short: as §3
HepG2 = experiment: Cytotoxicity against human HepG2 cells after 24 hrs by CellTiter assay; type: cell-based; conditions: HepG2, 24 h
In short: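 HepG2 cells (passage 27–33) in MEM with 10% FBS, L-glutamine and NEAA, seeded at 1×10^4 per well. Treated next day with compounds at 0.1–100 µM (or 0.1–25 µmol/L), triplicates, <1% DMSO, for 24 h at 37 °C, 5% CO2. MTS reagent added for 2 h, absorbance read at 490 nm. IC50 taken against untreated (100%) and 10% DMSO (0%) controls.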

Pseudomonas aeruginosa = experiment: Antibacterial activity against Pseudomonas aeruginosa CCM 1961 at 500 micromol/L after 24 to 48 hrs by broth microdilution method; type: functional, organism-based; in short: as §2
Staphylococcus aureus [27] = experiment: Antibacterial activity against methicillin-resistant Staphylococcus aureus H 5996/08 after 24 hrs by broth microdilution method; type: functional; conditions: H 5996/08, 24 h; in short: as §2
Trichosporon asahii [28] = experiment: Antifungal activity against Trichosporon asahii 1188 after 24 hrs by broth microdilution method; type: functional; conditions: Trichosporon asahii, 1188, 24 h; in short: as §1
Staphylococcus aureus [29] = experiment: Antibacterial activity against Staphylococcus aureus CCM 4516/08 after 24 hrs by broth microdilution method; type: functional; conditions: CCM 4516/08, 24 h; in short: as §2
[30] = system: Trichophyton mentagrophytes; experiment: Antifungal activity against Trichophyton mentagrophytes 445 after 120 hrs by broth microdilution method; type: functional; conditions: Trichophyton mentagrophytes, 445, 120 h; in short: as §4

In the case of `CCOP(=O)(OCC)Oc1ccc(Cl)cc1C(=O)Nc1ccc(Cl)c(Cl)c1`, the Activity (Nakaseomyces glabratus) is reported as “inactive”, the Activity (Escherichia coli) is reported as “inactive” and the Activity (Klebsiella pneumoniae [1]) is reported as “inactive”. The MIC (Mycobacterium avium [2]) was 16 µM (≈ 7.24 µg/mL), the MIC (Mycobacterium kansasii [3]) was 4 µM (≈ 1.81 µg/mL) and the Activity (Candida tropicalis) was “inactive”. The MIC50 [4] was 500 µM (≈ 226 µg/mL), the MIC80 (Candida albicans [5]) was > 500 µM and the MIC50 (Lichtheimia corymbifera [6]) was > 500 µM. For the same compound, the MIC95 (Staphylococcus aureus [7]) was > 500 µM, the MIC (Mycobacterium kansasii [8]) was 4 µM (≈ 1.81 µg/mL) and the MIC95 [9] was > 500 µM. For the same compound, the MIC [10] was 1 µM (≈ 0.453 µg/mL), the Activity (Enterococcus sp.) was “inactive” and the MIC [11] was 1 µM (≈ 0.453 µg/mL). The MIC (Mycobacterium kansasii [12]) was 4 µM (≈ 1.81 µg/mL), the MIC50 (Lichtheimia corymbifera [13]) was > 500 µM and the MIC95 [14] was > 500 µM. For the same compound, the MIC50 (Aspergillus fumigatus [15]) was > 500 µM, the MIC80 (Pichia kudriavzevii [16]) was > 500 µM and the MIC80 (Pichia kudriavzevii [17]) was > 500 µM. The MIC (Mycobacterium avium [18]) was 16 µM (≈ 7.24 µg/mL), the MIC80 (Candida albicans [19]) was > 500 µM and the MIC80 (Trichosporon asahii [20]) was > 500 µM. For the same compound, the MIC (Mycobacterium kansasii [21]) was 4 µM (≈ 1.81 µg/mL), the Activity (Klebsiella pneumoniae [22]) was “inactive” and the MIC50 (Aspergillus fumigatus [23]) was > 500 µM. For the same compound, the MIC95 (Staphylococcus aureus [24]) was > 500 µM, the MIC (Mycobacterium kansasii [25]) was 4 µM (≈ 1.81 µg/mL) and the MIC (Mycobacterium kansasii [26]) was 4 µM (≈ 1.81 µg/mL). The IC50 (HepG2) was 2840 nM, the Activity (Pseudomonas aeruginosa) was “inactive” and the MIC95 (Staphylococcus aureus [27]) was > 500 µM. The MIC80 (Trichosporon asahii [28]) was > 500 µM, the MIC95 (Staphylococcus aureus [29]) was > 500 µM and the MIC50 [30] was 500 µM (≈ 226 µg/mL).
